According to PubChem BioAssay:
Calls of active or inactive are those of the source.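 Rule for the calls, unless noted: active = viability at or below 30% in both replicate assays; inconclusive = viability at or below 30% in just one of the two assays; inactive = the rest.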

Tests used:
[1] = HUVEC growth inhibition – cell-based, human, primary screen (AID 575); details: HUVEC proliferation, CellTiter-Glo luminescence, 72 h; at 10 µM; stronger effect = lower value;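 note: 100% = median of untreated cell wells with 0.1% DMSO on each plate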
Method in brief: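 Test system: primary human umbilical vein endothelial cells. Quantity: 1250 cells/well. Compound: single 10 µM dose, 0.1% DMSO, from 5x medium stock. Timing: 72 h treatment at 37 °C. Detection: ATP-based CellTiter-Glo luminescent read. Benchmarks: vehicle and MePR control wells. Format: 384-well plates coated with collagen.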

[2] = H69AR cell proliferation blockers – human, duplicate replicates, primary screen (AID 580;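 active = viability at or under a set limit in both replicates, limit being median viability minus 3 SD, cut at about 48% in these data, passing the limit was not always enough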;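 note: 100% = mean luminescence of untreated wells and 0% = no signal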); details: H69AR lung tumor cells viability, ATP luminescence, 72 h; at 10 µM; stronger effect = lower value
[3] = MRP1 drug-resistance reversers in H69AR cells – cell-based, doxorubicin co-treatment, pilot screen (AID 601;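 active = viability loss from added drug above about 55%, and viability with drug at most 40%, in both replicates, limit read from the data, passing the limit was not always enough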); details: CellTiter-Glo, 72 h, at 10 µM; for differential viability (reversal): stronger effect = higher value
[4] = yeast transport mutant growth inhibition pilot in 384-well plates, post-Golgi transport modulator project (AID 636; in the data active = inhibition above about 31%); details: absorbance 615 nm, about 18 h, stronger effect = higher value
[5] = growth suppression of yeast trafficking mutant, preliminary HTS, modulators of trafficking downstream of Golgi apparatus project, 1536-format plate, OD 615 nm (AID 637; in the data active = inhibition above about 30%); details: yeast transport mutant growth, absorbance 615 nm, 18 h; stronger effect = higher value
[6] = H69AR cells + 2 uM doxorubicin, measured here: viability with 2 uM doxorubicin, stronger effect = lower value
[7] = H69AR cells, compound alone cytotoxicity

SMILES	viability [1]	viability [2]	differential viability (reversal) ([3]; H69AR cells + 2 uM doxorubicin)	viability [3, 6]	viability [3, 7]	inhibition [4]	inhibition [5]
Cc1ccc(O)c(C(=O)c2cc(C#N)c(=O)n(CC3CCCO3)c2)c1 (centres undefined)	93.2% (inactive)	89.7% (inactive)	-2.82% (inactive)	92.6%	89.7%	-1.3% (inactive)	0.16% (inactive)
COc1ccc(Br)cc1S(=O)(=O)N1CCOCC1	99.7% (inactive)	87.2% (inactive)	3.77% (inactive)	83.5%	87.2%	-2.76% (inactive)	1.75% (inactive)
Cn1c(=O)c(=O)n(C)c2cc(S(=O)(=O)Nc3ccc4c(c3)OCCO4)ccc21	99.5% (inactive)	94.9% (inactive)	6.65% (inactive)	88.2%	94.9%	-0.67% (inactive)	8.41% (inactive)
Cc1ccc(SCCC(=O)N(C)C)cc1	105% (inactive)	103% (inactive)	18.3% (inactive)	84.6%	103%	-2.89% (inactive)	0% (inactive)
O=S(=O)(c1ccc2c(c1)OCCO2)N(Cc1ccc(F)cc1)Cc1nnc(-c2cccs2)o1	81% (inactive)	92.1% (inactive)	8.63% (inactive)	83.4%	92.1%	-3.38% (inactive)	0.79% (inactive)
CCOc1ccc(CNc2ccc3c(c2)ncn3C)cc1	106% (inactive)	93.2% (inactive)	3.64% (inactive)	89.5%	93.2%	-3.73% (inactive)	-6.83% (inactive)
CCOC(=O)C1CCN(C(=O)c2c(-c3c(Cl)cccc3Cl)noc2C)CC1	95.8% (inactive)	84.8% (inactive)	-6.21% (inactive)	91.1%	84.8%	-2.73% (inactive)	-9.68% (inactive)
COc1cccc(OC)c1OCCCSc1nc(C)cc(=O)[nH]1	107% (inactive)	91.1% (inactive)	-5.15% (inactive)	96.2%	91.1%	-4% (inactive)	-5.56% (inactive)
CCN1CCN(Cc2c(C)[nH]c3ccc(OC)cc3c2=O)CC1	96.8% (inactive)	93.5% (inactive)	4.75% (inactive)	88.8%	93.5%	-2.73% (inactive)	4.44% (inactive)
CCOC(=O)NC(=O)CSc1nnc(C)s1	115% (inactive)	105% (inactive)	8.07% (inactive)	96.5%	105%	-4.08% (inactive)	3.65% (inactive)
Cc1nc(NC2=NCN(CCc3ccccc3)CN2)nc2c(C)cccc12	81.9% (inactive)	78% (inactive)	-15.7% (inactive)	93.7%	78%	-3.82% (inactive)	4.76% (inactive)
Cn1c(COc2ccccc2)nnc1SCC(=O)Nc1ccc(N2CCOCC2)c(Cl)c1	94.4% (inactive)	94.4% (inactive)	11.6% (inactive)	82.8%	94.4%	-7.37% (inactive)	-0.48% (inactive)
CC1CCCC(NC(=O)CN2CCN(Cc3ccc(Cl)cc3)C2=O)C1C (centres undefined)	108% (inactive)	103% (inactive)	16.2% (inactive)	86.4%	103%	-1.43% (inactive)	4.92% (inactive)
COc1ccc(/C(O)=C2/C(=O)C(=O)N(Cc3cccnc3)C2c2ccncc2)cc1F (centres undefined)	111% (inactive)	97.4% (inactive)	3.08% (inactive)	94.3%	97.4%	-6.62% (inactive)	0.16% (inactive)
COc1cc(NC(=O)Nc2cccc(Cl)c2)c(OC)cc1NC(=O)CN1CCCCC1	20.3% (active)	3.06% (active)	-9.94% (inactive)	13%	3.06%	-6.27% (inactive)	-0.95% (inactive)
CCCCCn1c(CN(C)Cc2ccccc2)nc2c1c(=O)n(C)c(=O)n2C	85.8% (inactive)	79.8% (inactive)	11.4% (inactive)	68.3%	79.8%	1.45% (inactive)	4.76% (inactive)
CCOC(=O)CSC1=Nc2ccccc2C2=NC(CC(=O)NCc3cccs3)C(=O)N12 (centres undefined)	81.9% (inactive)	91.7% (inactive)	5.7% (inactive)	86%	91.7%	-6.75% (inactive)	-5.56% (inactive)
CC(C)OC(=O)CSc1nnc(-c2ccc(O)cc2)n1Cc1ccccc1	109% (inactive)	80.8% (inactive)	-4.22% (inactive)	85%	80.8%	-7.2% (inactive)	-2.22% (inactive)
CCS(=O)(=O)N1CCCC(C(=O)NCCc2ccc(OC)c(OC)c2)C1 (centres undefined)	101% (inactive)	104% (inactive)	9.14% (inactive)	94.5%	104%	1.07% (inactive)	-0.95% (inactive)

SMILES	viability [1]	viability [2]	differential viability (reversal) ([3]; H69AR cells + 2 uM doxorubicin)	viability [3, 6]	viability [3, 7]	inhibition [4]	inhibition [5]
CC(C)C(c1nnnn1C1CCCC1)N1CCCc2ccccc21 (centres undefined)	80.3% (inactive)	84.5% (inactive)	-6.77% (inactive)	91.2%	84.5%	1.33% (inactive)	-3.65% (inactive)
Cc1cc(C)c2c(N)c(C(=O)c3ccccc3)oc2n1	80.2% (inactive)	90.4% (inactive)	-1.71% (inactive)	92.1%	90.4%	-7.6% (inactive)	2.22% (inactive)
CCn1c(CSc2nc(C)cc(C)n2)nnc1SCC(=O)Nc1ccccc1	104% (inactive)	89.5% (inactive)	4.12% (inactive)	85.4%	89.5%	-4.27% (inactive)	-3.02% (inactive)
C=CCn1c(Cc2csc(N)n2)nnc1SCC(=O)OCC	103% (inactive)	91.9% (inactive)	-4.66% (inactive)	96.6%	91.9%	-2.63% (inactive)	-6.67% (inactive)
Cc1cc(=O)oc2c(CN3CCN(C)CC3)c(O)c(Cl)cc12	101% (inactive)	90.7% (inactive)	6.16% (inactive)	84.5%	90.7%	-6.05% (inactive)	-0.95% (inactive)
CC(C)C1N=C2c3ccccc3N=C(SCC(=O)NCCc3ccc(S(N)(=O)=O)cc3)N2C1=O (centres undefined)	82.8% (inactive)	86.7% (inactive)	4.46% (inactive)	82.3%	86.7%	-2.47% (inactive)	4.13% (inactive)
CCCCn1c(NC(=O)CC)c(C#N)c2nc3ccccc3nc21	77.4% (inactive)	81.9% (inactive)	2.13% (inactive)	79.8%	81.9%	-6.67% (inactive)	-2.38% (inactive)
Cc1c(NC(=O)C2CCCNC2=O)c(=O)n(-c2ccccc2)n1C (centres undefined)	107% (inactive)	107% (inactive)	-0.405% (inactive)	107%	107%	-2.24% (inactive)	3.33% (inactive)
CCCS(=O)(=O)N1CCN(C(=O)CCC2CCCC2)CC1	101% (inactive)	85% (inactive)	0.865% (inactive)	84.1%	85%	-3.29% (inactive)	-1.11% (inactive)
CCN(c1ccccc1)S(=O)(=O)c1ccc(F)cc1C	86.5% (inactive)	90.4% (inactive)	7.2% (inactive)	83.2%	90.4%	-1.04% (inactive)	-5.71% (inactive)
CSc1cccc(NC(=O)C2CCN(S(C)(=O)=O)CC2)c1	107% (inactive)	90.3% (inactive)	0.77% (inactive)	89.6%	90.3%	-4.08% (inactive)	2.06% (inactive)
Brc1ccc(-c2nnc3sc(CN4CCC5(CC4)OCCO5)cn23)cc1	113% (inactive)	95.9% (inactive)	7.72% (inactive)	88.1%	95.9%	-2.08% (inactive)	-2.22% (inactive)
COC(=O)c1cc(-c2c(C)nn(-c3ccccc3)c2C)n[nH]1	97.8% (inactive)	101% (inactive)	-2.79% (inactive)	104%	101%	-2.63% (inactive)	-4.76% (inactive)
CCOc1ccc(-c2nc(C#N)c(N3CCN(C)CC3)o2)cc1	82.1% (inactive)	97.6% (inactive)	0.87% (inactive)	96.7%	97.6%	-1.6% (inactive)	11.3% (inactive)
COc1ccc(S(=O)(=O)Nc2ccc3c(c2)OCO3)cc1Cl	12.9% (active)	87.3% (inactive)	5.36% (inactive)	82%	87.3%	-6.67% (inactive)	12.1% (inactive)
c1ccc(CCc2nn3c(Cn4cnc5ccccc54)nnc3s2)cc1	75.8% (inactive)	81.8% (inactive)	-3.56% (inactive)	85.4%	81.8%	-1.18% (inactive)	11.4% (inactive)
CCn1c(=N)n(CC(=O)C23CC4CC(CC(C4)C2)C3)c2ccccc21	4.87% (active)	83.1% (inactive)	-0.145% (inactive)	83.2%	83.1%	-5.27% (inactive)	15.3% (inactive)
Cc1ccc(NC(=O)CSc2nnc(-c3ccccn3)n2C)cc1	115% (inactive)	91.5% (inactive)	-0.845% (inactive)	92.3%	91.5%	-7.73% (inactive)	-8.89% (inactive)
